# Measurements published in publication PMC5901648 (Cancer, 2017).
# Structures can show the parent of a compound that is named as a salt. Where two headings read alike, the source gives them in different places.
# What was measured:
# [1] = in vivo studies; cited from earlier work
# [2] = Plasma pharmacokinetics of pracinostat; type: in vivo, human; settings: for half-life / Tmax / AUC(0-inf) / Cmax: human, plasma; for AUC(0-inf): AUC0-inf
# Outline: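 The test compound was given orally at 10–120 mg to patients with hematologic malignancies. AUC0-inf was noncompartmental, t1/2 came from the terminal log-linear phase (≥3 last points), and Cmax/Tmax were read from the curves.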
# [3] = system: patients with advanced hematological malignancies; test: Efficacy; type: in vivo, human
# [4] = system: patients with advanced solid tumors; settings: cited from earlier work; for stable disease (SD) as best response, patients: advanced solid tumors
# [5] = system: patients with advanced hematological malignancies; test: Phase 1 dose escalation, safety and toxicity, Arm 1; settings: human, in vivo
# [6] = system: histone H3 acetylation (AcH3) in peripheral blood mononuclear cells; test: Pharmacodynamics: AcH3 levels in PBMCs; type: in vivo, human; settings: ten subjects; maximal at 3 h post-dose; no dose-dependent increase
# [7] = system: HDAC; settings: pan-HDACI; cited from earlier work
# [8] = cited from earlier work
# [9] = po, 40 mg, Day 15, 40 mg oral, n=5, mean±SD
# [10] = po, 40 mg, Day 1, 40 mg oral, n=6, mean±SD
# [11] = po, 60 mg, Day 1, 60 mg oral, n=3, mean±SD
# [12] = po, 60 mg, Day 15, 60 mg oral, n=3, mean±SD
# [13] = po, 80 mg, Day 1, 80 mg oral, n=3, mean±SD
# [14] = po, 80 mg, Day 15, 80 mg oral, n=3, mean±SD
# [15] = po, 100 mg, Day 1, 100 mg oral, n=3, mean±SD
# [16] = po, 100 mg, Day 15, 100 mg oral, n=3, mean±SD
# [17] = po, 120 mg, Day 1, 120 mg oral, n=6, mean±SD
# [18] = po, 120 mg, Day 15, 120 mg oral, n=2, mean
smiles,measurement,setting,value
"CCCCc1nc2cc(/C=C/C(=O)NO)ccc2n1CCN(CC)CC [Pracinostat, 3-[2-butyl-1-(2-diethylaminoethyl)-1H-benzoimidazol-5-yl]-N-hydroxyacrylami-hydrochloride]",increased half-life (t1/2) compared to vorinostat,[1],3.3 fold
same,increased oral bioavailability compared to vorinostat,[1],4.1 fold
same,accumulation between Day 1 and Day 15 following repeated dosing,[2]; 100-mg dose level,moderate accumulation
same,"plasma concentrations relative to IC50 for HDAC 1, 2, and 3",[2]; all dose levels,above the 50% inhibitory concentration (IC50)
same,half-life,"[2]; oral, 120 mg, prolonged t1/2 reaching, discussion summary",≤ 14 h
same,Tmax,"[2]; oral, range over dose levels, 40-120 mg, Days 1 and 15",0.8 to 1.3 h
same,half-life,"[2]; oral, mean t1/2, range over dose levels, 40-120 mg, Days 1 and 15",7 to 14.1 h
same,AUC(0-inf),[2]; [9],477 ± 191 ng·h/mL
same,Cmax,[2]; [10],84 ± 34 ng/mL
same,Cmax,[2]; [9],64 ± 19 ng/mL
same,Tmax,[2]; [10],1.1 ± 0.7 h
same,Tmax,[2]; [9],1.3 ± 0.7 h
same,half-life,"[2]; po, 40 mg, t1/2, Day 1, 40 mg oral, n=6, mean±SD",9.4 ± 3.5 h
same,half-life,"[2]; po, 40 mg, t1/2, Day 15, 40 mg oral, n=5, mean±SD",10.7 ± 2.3 h
same,AUC(0-inf),[2]; [11],948 ± 1140 ng·h/mL
same,AUC(0-inf),[2]; [12],766 ± 746 ng·h/mL
same,Cmax,[2]; [11],133 ± 117 ng/mL
same,Cmax,[2]; [12],118 ± 135 ng/mL
same,Tmax,[2]; [11],1 ± 0.5 h
same,Tmax,[2]; [12],0.8 ± 0.3 h
same,half-life,"[2]; po, 60 mg, t1/2, Day 1, 60 mg oral, n=3, mean±SD",12.1 ± 2.3 h
same,half-life,"[2]; po, 60 mg, t1/2, Day 15, 60 mg oral, n=3, mean±SD",11.8 ± 3.4 h
same,AUC(0-inf),[2]; [13],1050 ± 803 ng·h/mL
same,AUC(0-inf),[2]; [14],977 ± 459 ng·h/mL
same,Cmax,[2]; [13],189 ± 182 ng/mL
same,Cmax,[2]; [14],164 ± 122 ng/mL
same,Tmax,[2]; [13],1.3 ± 0.8 h
same,Tmax,[2]; [14],1.2 ± 0.3 h
same,half-life,"[2]; po, 80 mg, t1/2, Day 1, 80 mg oral, n=3, mean±SD",7 ± 1.1 h
same,half-life,"[2]; po, 80 mg, t1/2, Day 15, 80 mg oral, n=3, mean±SD",9.3 ± 4.1 h
same,AUC(0-inf),[2]; [15],1170 ± 347 ng·h/mL
same,AUC(0-inf),[2]; [16],1980 ± 682 ng·h/mL
same,Cmax,[2]; [15],187 ± 99 ng/mL
same,Cmax,[2]; [16],314 ± 143 ng/mL
same,Tmax,[2]; [15],1.2 ± 0.3 h
same,Tmax,[2]; [16],1 ± 0.5 h
same,half-life,"[2]; po, 100 mg, t1/2, Day 1, 100 mg oral, n=3, mean±SD",8.4 ± 1.1 h
same,half-life,"[2]; po, 100 mg, t1/2, Day 15, 100 mg oral, n=3, mean±SD",13.7 ± 5.6 h
same,AUC(0-inf),[2]; [17],1360 ± 725 ng·h/mL
same,AUC(0-inf),[2]; [18],757 ng·h/mL
same,Cmax,[2]; [17],202 ± 83 ng/mL
same,Cmax,[2]; [18],96 ng/mL
same,Tmax,[2]; [17],1.2 ± 0.4 h
same,Tmax,[2]; [18],1 h
same,half-life,"[2]; po, 120 mg, t1/2, Day 1, 120 mg oral, n=6, mean±SD",10.8 ± 3 h
same,half-life,"[2]; po, 120 mg, t1/2, Day 15, 120 mg oral, n=2, mean",14.1 h
same,effect of AZA administration on PK parameters for pracinostat,[2]; in vivo,not affected
same,PFS of responding AML patient,"[3]; 80 mg dose level, 11 cycles",362 days
same,PFS of responding AML patient,"[3]; 120 mg dose level, 8 cycles",197 days
same,progressive disease,[3]; 32 evaluable patients,31%
same,responders (CR or CCyR),[3]; 32 evaluable patients,6%
same,Median OS,[3]; 95% CI: 114.0- NA,362 days
same,patients who died,[3]; Thirteen patients of 44,30%
same,"stable disease (SD) as best response, patients",[4]; ref 12,32%
same,"stable disease (SD) as best response, patients",[4]; ref 13,21%
same,dose of early emergence of grade 3 TRAEs and DLTs,[4]; continuous 5-day dosing every 2 weeks,20 mg
same,"AEs leading to a dose-interruption, patients",[5],34%
same,"AEs leading to a dose-reduction, patients",[5],27%
same,"Anemia, treatment-related adverse event, All Grades",[5],5%
same,"Anemia, treatment-related adverse event, Grade ≥ 3",[5],5%
same,"Anorexia, treatment-related adverse event, All Grades",[5],23%
same,"Anorexia, treatment-related adverse event, Grade ≥ 3",[5],2%
same,"Constipation, treatment-related adverse event, All Grades",[5],5%
same,"Constipation, treatment-related adverse event, Grade ≥ 3",[5],0%
same,"Diarrhea, treatment-related adverse event, All Grades",[5],16%
same,"Diarrhea, treatment-related adverse event, Grade ≥ 3",[5],2%
same,"Elevated ALT, treatment-related adverse event, All Grades",[5],0%
same,"Elevated ALT, treatment-related adverse event, Grade ≥ 3",[5],0%
same,"Fatigue, treatment-related adverse event, All Grades",[5],41%
same,"Fatigue, treatment-related adverse event, Grade ≥ 3",[5],11%
same,"Infections, treatment-related adverse event, All Grades",[5],9%
same,"Infections, treatment-related adverse event, Grade ≥ 3",[5],9%
same,"Nausea, treatment-related adverse event, All Grades",[5],30%
same,"Nausea, treatment-related adverse event, Grade ≥ 3",[5],0%
same,"Neutropenia, treatment-related adverse event, All Grades",[5],2%
same,"Neutropenia, treatment-related adverse event, Grade ≥ 3",[5],2%
same,"QTc prolongation, treatment-related adverse event, All Grades",[5],7%
same,"QTc prolongation, treatment-related adverse event, Grade ≥ 3",[5],5%
same,"Thrombocytopenia, treatment-related adverse event, All Grades",[5],14%
same,"Thrombocytopenia, treatment-related adverse event, Grade ≥ 3",[5],11%
same,"Vomiting, treatment-related adverse event, All Grades",[5],14%
same,"Vomiting, treatment-related adverse event, Grade ≥ 3",[5],0%
same,"discontinuation of pracinostat due to an AE, patients",[5],25%
same,patients who experienced a grade ≥ 3 TRAE,[5],20%
same,patients who experienced at least 1 TRAE,[5],77%
same,pracinostat doses at which grade ≥ 3 thrombocytopenia was experienced,[5],≥ 80 mg
same,"DLTs, patients",[5]; 28 days,13%
same,doses at which DLTs occurred,[5]; 28 days,≥ 40 mg
same,recommended phase II dose (RP2D),"[5]; po, 28 days",60 mg
same,AcH3 levels in PBMCs,[6],increased across all dose levels
same,potency relative to vorinostat,[7],about twice
O=C(CCCCCCC(=O)Nc1ccccc1)NO [vorinostat],half-life,[8],1 to 2 h
